Measurements as given in ChEMBL document CHEMBL4732120, “Discovery of novel PARP/PI3K dual inhibitors with high efficiency against BRCA-proficient triple negative breast cancer” (Eur J Med Chem, 2021).
Each block holds one compound with its values, some of them ahead of it. Active and inactive are the calls of the source. No cut-off for these calls is given here.

Columns and labels:
[1] = biological target: T1, Phosphatidylinositol 4,5-bisphosphate 3-kinase catalytic subunit alpha isoform (Homo sapiens, UniProt P42336); experiment: Inhibition of PI3Kalpha (unknown origin) at 100 nM relative to control
T1 sequence (P42336 whole entry, canonical isoform): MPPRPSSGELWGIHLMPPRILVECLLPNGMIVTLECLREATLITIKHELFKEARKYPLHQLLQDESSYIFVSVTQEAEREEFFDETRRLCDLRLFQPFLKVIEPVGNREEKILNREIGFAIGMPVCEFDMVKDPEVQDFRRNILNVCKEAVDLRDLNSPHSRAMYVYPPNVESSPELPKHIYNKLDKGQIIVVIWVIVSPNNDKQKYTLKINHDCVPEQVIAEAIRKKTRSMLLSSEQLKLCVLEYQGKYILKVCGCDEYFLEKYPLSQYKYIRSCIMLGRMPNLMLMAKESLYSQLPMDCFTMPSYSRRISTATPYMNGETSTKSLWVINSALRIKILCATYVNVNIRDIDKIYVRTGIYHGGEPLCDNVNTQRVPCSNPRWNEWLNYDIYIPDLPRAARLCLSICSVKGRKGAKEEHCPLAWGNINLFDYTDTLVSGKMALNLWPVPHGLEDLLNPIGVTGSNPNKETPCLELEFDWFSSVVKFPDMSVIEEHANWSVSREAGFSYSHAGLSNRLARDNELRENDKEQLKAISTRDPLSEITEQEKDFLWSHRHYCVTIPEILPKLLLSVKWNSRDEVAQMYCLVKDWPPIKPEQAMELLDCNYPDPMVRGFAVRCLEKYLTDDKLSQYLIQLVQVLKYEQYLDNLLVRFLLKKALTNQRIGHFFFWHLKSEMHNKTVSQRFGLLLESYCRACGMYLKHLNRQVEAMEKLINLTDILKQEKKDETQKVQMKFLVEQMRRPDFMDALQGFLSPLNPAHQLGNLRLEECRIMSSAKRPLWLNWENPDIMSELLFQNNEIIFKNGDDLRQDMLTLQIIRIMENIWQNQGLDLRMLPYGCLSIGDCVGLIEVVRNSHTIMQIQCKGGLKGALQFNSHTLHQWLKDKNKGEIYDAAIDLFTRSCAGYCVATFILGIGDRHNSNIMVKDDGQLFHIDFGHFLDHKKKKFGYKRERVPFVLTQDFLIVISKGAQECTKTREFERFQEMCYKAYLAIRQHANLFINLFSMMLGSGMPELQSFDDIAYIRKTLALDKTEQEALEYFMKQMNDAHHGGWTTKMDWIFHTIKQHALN

MDA-MB-468 [2] = experiment: Induction of apoptosis in human MDA-MB-468 cells assessed as viable cells at 1 uM measured after 72 hrs by Annexin V-FITC/propidium iodide staining based flow cytometry (reference value: 95.2%); assay type: functional; conditions: read-out: Activity
MDA-MB-468 [3] = experiment: Induction of apoptosis in human MDA-MB-468 cells assessed as early apoptotic cells at 1 uM measured after 72 hrs by Annexin V-FITC/propidium iodide staining based flow cytometry (reference value: 3.88%); assay type: functional
MDA-MB-468 [4] = experiment: Induction of apoptosis in human MDA-MB-468 cells assessed as late apoptotic cells at 1 uM measured after 72 hrs by Annexin V-FITC/propidium iodide staining based flow cytometry (reference value: 0.78%); assay type: functional
MDA-MB-468 [5] = experiment: Induction of apoptosis in human MDA-MB-468 cells assessed as necrotic cells at 1 uM measured after 72 hrs by Annexin V-FITC/propidium iodide staining based flow cytometry (reference value: 0.13%); assay type: functional
MDA-MB-468 [6] = experiment: Inhibition of PARP1/PI3Kalpha in human MDA-MB-468 cells assessed as down regulation of BRCA1 mRNA expression at 1 uM by RT-PCR analysis
MDA-MB-468 [7] = experiment: Inhibition of PARP1/PI3Kalpha in human MDA-MB-468 cells assessed as down regulation of BRCA2 mRNA expression at 1 uM by RT-PCR analysis
MDA-MB-468 [8] = experiment: Antitumor activity against human MDA-MB-468 cells xenografted in BALB/c mouse assessed as tumor growth inhibition at 27.5 mg/kg, ip administered every two days for 34 days relative to control; conditions: MDA-MB-468, ip, 816 h, read-out: TGI
[9] = Solubility of compound at pH 7; assay type: physicochemical; conditions: buffer
[10] = biological target: T2, Poly [ADP-ribose] polymerase 1 (Homo sapiens, UniProt P09874); experiment: Inhibition of PARP1 (unknown origin)
T2 sequence (P09874 whole entry): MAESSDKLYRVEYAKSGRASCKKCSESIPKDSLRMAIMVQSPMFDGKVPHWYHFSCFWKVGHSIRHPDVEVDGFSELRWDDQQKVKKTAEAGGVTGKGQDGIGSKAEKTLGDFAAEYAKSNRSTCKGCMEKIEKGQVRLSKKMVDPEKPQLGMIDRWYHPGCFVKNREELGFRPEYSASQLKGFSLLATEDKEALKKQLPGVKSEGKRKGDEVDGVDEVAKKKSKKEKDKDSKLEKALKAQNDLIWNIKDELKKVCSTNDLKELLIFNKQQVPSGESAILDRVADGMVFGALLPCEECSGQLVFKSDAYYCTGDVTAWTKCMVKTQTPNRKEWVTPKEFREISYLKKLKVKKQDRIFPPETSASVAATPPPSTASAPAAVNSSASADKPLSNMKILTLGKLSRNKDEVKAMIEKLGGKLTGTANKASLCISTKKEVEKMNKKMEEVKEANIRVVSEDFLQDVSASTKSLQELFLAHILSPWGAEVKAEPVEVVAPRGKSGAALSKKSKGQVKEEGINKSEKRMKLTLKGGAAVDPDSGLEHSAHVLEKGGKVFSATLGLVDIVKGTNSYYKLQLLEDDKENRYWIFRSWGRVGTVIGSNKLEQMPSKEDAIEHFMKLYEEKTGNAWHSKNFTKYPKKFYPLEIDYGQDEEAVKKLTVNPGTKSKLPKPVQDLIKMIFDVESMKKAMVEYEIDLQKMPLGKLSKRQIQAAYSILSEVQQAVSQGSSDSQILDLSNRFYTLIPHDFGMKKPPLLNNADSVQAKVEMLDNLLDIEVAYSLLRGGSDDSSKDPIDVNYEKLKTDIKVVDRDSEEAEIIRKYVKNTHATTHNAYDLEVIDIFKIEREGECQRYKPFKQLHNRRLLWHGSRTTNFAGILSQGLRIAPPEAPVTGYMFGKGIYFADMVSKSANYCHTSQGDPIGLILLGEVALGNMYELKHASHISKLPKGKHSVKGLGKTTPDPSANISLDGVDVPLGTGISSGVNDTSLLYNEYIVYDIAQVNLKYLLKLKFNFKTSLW
How it was run: (§1)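 PARP-1 and PI3Kα enzyme inhibition. IC50 taken from dose-response curves and given as mean ± SD of three independent experiments.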

[11] = biological target: T1, Phosphatidylinositol 4,5-bisphosphate 3-kinase catalytic subunit alpha isoform; experiment: Inhibition of PI3Kalpha (unknown origin); how it was run: as §1
MDA-MB-468 [12] = experiment: Antiproliferative activity against human MDA-MB-468 cells measured after 7 days by Celltiter-glo assay; assay type: functional, cell-based; conditions: MDA-MB-468, 168 h
How it was run: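 MDA-MB-468 cells grown in RPMI1640 with 10% FBS at 37 °C, 5% CO2. Seeded the day before dosing, grown 12 h, then exposed to a range of concentrations for 7 days. Viability read by CellTiter-Glo luminescence after 10 min at room temperature. Inhibition % = (1 − (RLU cpd − blank)/(RLU DMSO − blank)) × 100. IC50 from nonlinear regression of normalized dose-response.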

[13] = biological target: T2, Poly [ADP-ribose] polymerase 1; conditions: dose 10.0 nM
[14] = Solubility of compound; assay type: physicochemical
MDA-MB-468 [15] = experiment: Induction of apoptosis in human MDA-MB-468 cells assessed as viable cells at 2 uM measured after 72 hrs by Annexin V-FITC/propidium iodide staining based flow cytometry (reference value: 95.2%); assay type: functional; conditions: read-out: Activity
MDA-MB-468 [16] = experiment: Induction of apoptosis in human MDA-MB-468 cells assessed as early apoptotic cells at 2 uM measured after 72 hrs by Annexin V-FITC/propidium iodide staining based flow cytometry (reference value: 3.88%); assay type: functional
MDA-MB-468 [17] = experiment: Induction of apoptosis in human MDA-MB-468 cells assessed as necrotic cells at 2 uM measured after 72 hrs by Annexin V-FITC/propidium iodide staining based flow cytometry (reference value: 0.13%); assay type: functional
MDA-MB-468 [18] = experiment: Inhibition of PARP1/PI3Kalpha in human MDA-MB-468 cells assessed as down regulation of BRCA1 mRNA expression at 2 uM by RT-PCR analysis
MDA-MB-468 [19] = experiment: Inhibition of PARP1/PI3Kalpha in human MDA-MB-468 cells assessed as down regulation of BRCA2 mRNA expression at 2 uM by RT-PCR analysis
MDA-MB-468 [20] = experiment: Antitumor activity against human MDA-MB-468 cells xenografted in BALB/c mouse assessed as tumor growth inhibition at 50 mg/kg, ip administered every two days for 34 days relative to control; conditions: MDA-MB-468, ip, 816 h, read-out: TGI

inhibition [1]: 82%
SMILES: Nc1cc(C(F)(F)F)c(-c2cc(N3CCOCC3)nc(N3CCOCC3)n2)cn1 [BUPARLISIB]
viability at 1 µM (MDA-MB-468 [2]): 91.9%
Activity (MDA-MB-468 [3]): 6.13%
Activity (MDA-MB-468 [4]): 1.82%
Activity (MDA-MB-468 [5]): 0.16%
inhibition (MDA-MB-468 [6]): Active
inhibition (MDA-MB-468 [7]): Active
inhibition in vivo at 27.5 mg/kg (MDA-MB-468 [8]): 33.4%

solubility [9]: < 100 µg/mL
SMILES: Cl.NC(=O)c1cccc2cc(C(=O)N3CCN(c4nc(-c5cnc(N)cc5C(F)(F)F)nc(N5CCOCC5)n4)CC3)oc12

IC50 [10]: 7.3 nM
IC50 [11]: 39.6 nM
IC50 (MDA-MB-468 [12]): 4060 nM
SMILES: NC(=O)c1cccc2cc(C(=O)N3CCN(c4nc(-c5cnc(N)cc5C(F)(F)F)nc(N5CCOCC5)n4)CC3)oc12 [listing 1 of 2 here]

inhibition [1]: 5%
inhibition [13]: 51%
SMILES: NC(=O)c1cccc2cc(C(=O)N3CCN(c4nc(-c5ccc(N)c(F)c5)nc(N5CCOCC5)n4)CC3)oc12

SMILES: NC(=O)c1cccc2cc(C(=O)N3CCN(c4nc(-c5cnc(NC(=O)CN6CCOCC6)cc5C(F)(F)F)nc(N5CCOCC5)n4)CC3)oc12
inhibition (MDA-MB-468 [6]): Active
inhibition (MDA-MB-468 [7]): Active

inhibition [1]: 86%
IC50 [10]: 5.8 nM
IC50 [11]: 6.3 nM
solubility [14]: Insoluble
inhibition [13]: 70%
SMILES: NC(=O)c1cccc2cc(C(=O)N3CCN(c4nc(-c5cnc(N)nc5)nc(N5CCOCC5)n4)CC3)oc12

inhibition [1]: 80%
inhibition [13]: 51%
SMILES: NC(=O)c1cccc2cc(C(=O)N3CCN(c4cc(-c5cnc(N)cc5C(F)(F)F)nc(N5CCOCC5)n4)CC3)oc12

SMILES: Cl.NC(=O)c1cccc2cc(C(=O)N3CCN(c4nc(-c5cnc(NC(=O)CN6CCOCC6)cc5C(F)(F)F)nc(N5CCOCC5)n4)CC3)oc12
solubility [9]: > 10000 µg/mL

inhibition [1]: 79%
IC50 [10]: 10.8 nM
IC50 [11]: 119 nM
inhibition [13]: 61%
SMILES: NC(=O)c1cccc2cc(C(=O)N3CCN(c4nc(-c5ccc(N)nc5)nc(N5CCOCC5)n4)CC3)oc12

SMILES: O=C(c1cc(Cc2n[nH]c(=O)c3ccccc23)ccc1F)N1CCN(C(=O)C2CC2)CC1 [OLAPARIB]
viability at 2 µM (MDA-MB-468 [15]): 91.5%
Activity (MDA-MB-468 [16]): 6.6%
Activity (MDA-MB-468 [17]): 0.16%
inhibition (MDA-MB-468 [18]): Active
inhibition (MDA-MB-468 [19]): Active
inhibition in vivo at 50 mg/kg (MDA-MB-468 [20]): 28.5%

inhibition [1]: 29%
inhibition [13]: 36%
SMILES: NC(=O)c1cccc2cc(C(=O)N3CCN(c4nc(N5CCOCC5)nc(-n5c(C(F)F)nc6ccccc65)n4)CC3)oc12

inhibition [1]: 26%
inhibition [13]: 38%
SMILES: NC(=O)c1cccc2cc(C(=O)N3CCN(c4cc(-n5c(C(F)F)nc6ccccc65)nc(N5CCOCC5)n4)CC3)oc12

inhibition [1]: 60%
inhibition [13]: 85%
SMILES: NC(=O)c1cccc2cc(C(=O)N3CCN(c4cc(-c5cnc(N)nc5)nc(N5CCOCC5)n4)CC3)oc12

inhibition [1]: 77%
inhibition [13]: 60%
SMILES: NC(=O)c1cccc2cc(C(=O)N3CCN(c4nc(-c5cnc(N)cc5C(F)(F)F)nc(N5CCOCC5)n4)CC3)oc12 [listing 2 of 2 here]

inhibition [1]: 8%
inhibition [13]: 62%
SMILES: NC(=O)c1cccc2cc(C(=O)N3CCN(c4nc(-c5ccc6[nH]ccc6c5)nc(N5CCOCC5)n4)CC3)oc12
